# Measured values as given in ChEMBL document CHEMBL1125320, “Imidazole-5-acrylic acids: potent nonpeptide angiotensin II receptor antagonists designed using a novel peptide pharmacophore model” (J Med Chem, 1992).
# Experiments:
# [1] = target: T1, Angiotensin II receptor (Rattus norvegicus, UniProt P29089+P25095+P35351); assay: Inhibition of [125I]angiotensin II specific binding to rat mesenteric arteries; assay type: protein assay
# T1 sequence (P29089 whole entry): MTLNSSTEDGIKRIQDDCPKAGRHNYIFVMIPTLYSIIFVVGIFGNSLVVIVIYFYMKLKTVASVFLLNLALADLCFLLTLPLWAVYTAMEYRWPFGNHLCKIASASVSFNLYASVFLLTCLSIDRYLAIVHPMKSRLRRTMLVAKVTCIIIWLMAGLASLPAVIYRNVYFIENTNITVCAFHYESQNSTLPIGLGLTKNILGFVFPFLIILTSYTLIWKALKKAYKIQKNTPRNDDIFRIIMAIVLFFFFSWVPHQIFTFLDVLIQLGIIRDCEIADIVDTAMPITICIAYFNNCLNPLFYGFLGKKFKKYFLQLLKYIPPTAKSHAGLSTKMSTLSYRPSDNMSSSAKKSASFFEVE
# T1 sequence (P25095 whole entry): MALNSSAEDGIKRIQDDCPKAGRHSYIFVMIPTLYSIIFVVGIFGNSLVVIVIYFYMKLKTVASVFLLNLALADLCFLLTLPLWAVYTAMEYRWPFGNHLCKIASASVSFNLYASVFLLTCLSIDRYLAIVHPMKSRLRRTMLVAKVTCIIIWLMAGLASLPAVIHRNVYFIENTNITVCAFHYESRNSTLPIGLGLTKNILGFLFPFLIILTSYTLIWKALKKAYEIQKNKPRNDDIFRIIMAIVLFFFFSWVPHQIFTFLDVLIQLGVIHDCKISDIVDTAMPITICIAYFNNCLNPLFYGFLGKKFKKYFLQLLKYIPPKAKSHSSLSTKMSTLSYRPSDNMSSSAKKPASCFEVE
# T1 sequence (P35351 whole entry): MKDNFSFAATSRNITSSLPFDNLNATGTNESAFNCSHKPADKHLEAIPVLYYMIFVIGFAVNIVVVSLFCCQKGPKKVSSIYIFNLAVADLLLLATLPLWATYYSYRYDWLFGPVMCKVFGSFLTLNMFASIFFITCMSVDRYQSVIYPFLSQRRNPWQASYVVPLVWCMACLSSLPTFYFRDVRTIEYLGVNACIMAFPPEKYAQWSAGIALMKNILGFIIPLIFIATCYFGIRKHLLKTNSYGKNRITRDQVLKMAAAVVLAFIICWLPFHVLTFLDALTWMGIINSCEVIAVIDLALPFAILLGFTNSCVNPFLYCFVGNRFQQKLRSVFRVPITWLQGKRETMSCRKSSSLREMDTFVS
# [2] = target: Angiotensin II receptor (Oryctolagus cuniculus); assay: Inhibition of angiotensin II induced vasoconstriction of rabbit aorta
# [3] = test system: Rattus norvegicus; assay: Compound was evaluated in vivo, for the dose that produced 50% inhibition of the pressor response to AII in conscious normotensive rats after iv administration; assay type: functional; details: read-out: ID50 (the source's name)
# In short: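 Conscious normotensive rats with indwelling femoral arterial and venous catheters were tested 2-3 days after surgery while in a restrainer, with continuous arterial pressure recording. The MAP rise to iv angiotensin II 250 ng/kg was measured at time points before and after iv compound at 0.3-300 mg/kg.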
# [4] = target: T2, Type-1 angiotensin II receptor B (Rattus norvegicus, UniProt P29089); assay: Inhibition of [125I]angiotensin II receptor specific binding to rat mesenteric arteries
# T2 sequence (P29089 whole entry): T1 sequence (P29089 whole entry)
# [5] = test system: Rattus norvegicus; assay: Compound was evaluated in vivo, for the dose that produced 50% inhibition of the pressor response to AII in conscious normotensive rats after intraduodenal administration; assay type: functional; details: read-out: ID50 (the source's name)
# [6] = target: T3, Type-1 angiotensin II receptor (Oryctolagus cuniculus) (UniProt P34976); assay: (§1) Compound was evaluated for the inhibition of AII-induced vasoconstriction of the rabbit aorta; assay type: functional, tissue-based
# T3 sequence (whole entry): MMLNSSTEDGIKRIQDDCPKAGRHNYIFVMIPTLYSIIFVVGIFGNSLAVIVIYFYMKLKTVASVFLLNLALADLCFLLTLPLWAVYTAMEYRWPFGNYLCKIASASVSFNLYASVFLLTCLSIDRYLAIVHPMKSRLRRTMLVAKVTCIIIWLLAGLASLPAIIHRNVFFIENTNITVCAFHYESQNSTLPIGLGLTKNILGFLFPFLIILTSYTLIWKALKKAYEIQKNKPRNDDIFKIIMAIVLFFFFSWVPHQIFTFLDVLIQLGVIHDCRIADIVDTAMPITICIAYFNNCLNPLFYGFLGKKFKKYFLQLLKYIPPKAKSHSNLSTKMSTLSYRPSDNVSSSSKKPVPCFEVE
# In short: (§2)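 Isolated rabbit aorta ring segments mounted on metal supports attached to force displacement transducers. Cumulative angiotensin II concentration-response curves were run without antagonist or after a 30-min antagonist incubation.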
# [7] = target: T3, Type-1 angiotensin II receptor (Oryctolagus cuniculus); assay: (§3) Compound was evaluated for the inhibition of Angiotensin II receptor induced vasoconstriction of the rabbit aorta; assay type: tissue-based; in short: as §2
# [8] = target: Angiotensin II receptor (Oryctolagus cuniculus); assay: Compound was evaluated for the inhibition of Angiotensin II receptor, induced vasoconstriction of the rabbit aorta
# [9] = target: T2, Type-1 angiotensin II receptor B; assay: Compound was evaluated for the inhibition of [125I]AII specific binding to rat mesenteric arteries
# In short: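 Particulate fraction from rat mesenteric arteries incubated in Tris buffer with 80 pM [125I]angiotensin II, with or without antagonist, for 1 h at 25 °C. The incubation was stopped by rapid filtration, and filter-bound radioligand was counted on a γ counter. Inhibition of specific binding; n = 3-5.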
# [10] = target: T3, Type-1 angiotensin II receptor (Oryctolagus cuniculus); assay: as §1; assay type: tissue-based; in short: as §2
# [11] = target: T3, Type-1 angiotensin II receptor (Oryctolagus cuniculus); assay: as §3; assay type: functional, tissue-based; in short: as §2
# [12] = target: T3, Type-1 angiotensin II receptor (Oryctolagus cuniculus); assay: as §1; in short: as §2
Compound,IC50 [1] [nM],Kb [2] [nM],also measured
CCCCc1ncc(/C=C(\C)C(=O)O)n1Cc1ccccc1Cl,22300,970,–
CCCCc1nc(Cl)c(CC(=O)O)n1Cc1ccccc1Cl,–,–,Kb [7]: 2700 nM; ED50 [3]: 30 mg/kg
CCCCc1ncc(/C=C(/Cc2ccccc2)C(=O)O)n1Cc1ccccc1Cl,–,–,Kb [6]: 8700 nM
CCCCc1ncc(/C=C(\Cc2cc(OC)c(OC)c(OC)c2)C(=O)O)n1Cc1ccccc1Cl,1900,1700,–
CCCCc1ncc(/C=C(\Cc2ccc(OC)c(OC)c2)C(=O)O)n1Cc1ccccc1Cl,6800,–,Kb [8]: 620 nM
CCCCc1ncc(CCCC(=O)O)n1Cc1ccccc1Cl,> 10000,15000,–
CCCCc1ncc(/C(C)=C/C(=O)O)n1Cc1ccccc1Cl,3600,660,–
CCCCc1ncc(-c2ccccc2C(=O)O)n1Cc1ccccc1Cl,> 100000,17200,–
CCCCc1ncc(/C=C(\Cc2cccs2)C(=O)O)n1Cc1ccccc1Cl,–,–,ED50 [3]: 3.6 mg/kg
CCCCc1ncc(/C=C(/C(=O)O)C(CCCC)c2cccs2)n1Cc1ccccc1Cl (stereo not drawn),18700,–,Kb [6]: 3100 nM
CCCCc1ncc(CCC(=O)O)n1Cc1ccccc1Cl,16500,2800,–
CCCCc1ncc(/C=C/C(=O)O)n1Cc1ccccc1Cl,124000,14000,–
CCCCc1ncc(-c2cccc(C(=O)O)c2)n1Cc1ccccc1Cl,33900,4800,–
CCCCc1ncc(/C=C(/C(=O)O)C(c2ccccc2)c2cccs2)n1Cc1ccccc1Cl (stereo not drawn),–,2300,IC50 [4]: 2400 nM
CCCCc1ncc(CC(=O)O)n1Cc1ccccc1Cl,–,–,ED50 [3]: 22.5 mg/kg
CCCCc1ncc(/C=C(\Cc2ccsc2)C(=O)O)n1Cc1ccccc1Cl,–,–,IC50 [4]: 330 nM; ED50 [3]: 6.4 mg/kg
CCCCc1ncc(/C=C(\Cc2cccc(Oc3ccccc3)c2)C(=O)O)n1Cc1ccccc1Cl,–,–,IC50 [9]: 10000 nM; Kb [10]: 18100 nM
CCCCc1ncc(CCCCC(=O)O)n1Cc1ccccc1Cl,17000,11000,–
CCCCc1ncc(/C=C\C(=O)O)n1Cc1ccccc1Cl,8900,810,ED50 [3]: 15 mg/kg
CCCCc1ncc(/C=C(/C(=O)O)C(Cc2ccccc2)c2cccs2)n1Cc1ccccc1Cl (stereo not drawn),5200,610,–
CCCCc1ncc(/C=C(/C(=O)O)C(C)c2ccccc2)n1Cc1ccccc1Cl (stereo not drawn),4600,240,–
CCCCc1ncc(/C=C(\Cc2ccccc2)C(=O)O)n1Cc1ccccc1Cl,–,–,IC50 [4]: 2600 nM; ED50 [3]: 14 mg/kg; Kb [12]: 64 nM
CCCCc1ncc(/C=C(\Cc2cc(OC)cs2)C(=O)O)n1Cc1ccccc1Cl,–,30,IC50 [4]: 300 nM
CCCCc1ncc(/C=C(\Cc2ccc3c(c2)OCO3)C(=O)O)n1Cc1ccccc1Cl,470,130,ED50 [3]: 9.4 mg/kg
CCCCc1ncc(CCCCCC(=O)O)n1Cc1ccccc1Cl,19000,7000,–

# Second part, led by results:
IC50 [1] [nM],Kb [2] [nM],Compound,also measured
21900,14600,CCCCc1ncc(/C=C(\Cc2ccc3ccccc3c2)C(=O)O)n1Cc1ccccc1Cl,–
360,30,CCCCc1ncc(/C=C(\Cc2ccoc2)C(=O)O)n1Cc1ccccc1Cl,–
300,180,CCCCc1ncc(/C=C(\Cc2cccnc2)C(=O)O)n1Cc1ccccc1Cl,ED50 [3]: 9.8 mg/kg
2900,420,CCCCc1ncc(/C=C(\CCc2ccccc2)C(=O)O)n1Cc1ccccc1Cl,–
–,310,CCCCc1ncc(/C=C(\Cc2ccc([N+](=O)[O-])cc2)C(=O)O)n1Cc1ccccc1Cl,IC50 [4]: 400 nM
810,120,CCCCc1ncc(/C=C(\Cc2ccc(OC)cc2)C(=O)O)n1Cc1ccccc1Cl,ED50 [3]: 9 mg/kg
58,–,CCCCc1ncc(/C=C(\Cc2ccc(O)c(O)c2)C(=O)O)n1Cc1ccccc1Cl,ED50 [5]: 20 mg/kg; Kb [6]: 140 nM
250,310,CCCCc1ncc(/C=C(\Cc2c[nH]cn2)C(=O)O)n1Cc1ccccc1Cl,ED50 [3]: 11 mg/kg
–,13700,CCCCc1ncc(/C=C(\Cc2ccc(Cl)c(Cl)c2)C(=O)O)n1Cc1ccccc1Cl,IC50 [4]: 25600 nM
–,1140,CCCCc1ncc(/C=C(\Cc2ccccc2C)C(=O)O)n1Cc1ccccc1Cl,IC50 [4]: 5000 nM
820,2900,CCCCc1ncc(/C=C(\Cc2ccccn2)C(=O)O)n1Cc1ccccc1Cl,–
14600,590,CCCCc1ncc(/C=C(\Cc2ccc(N(C)C)cc2)C(=O)O)n1Cc1ccccc1Cl,–
150,170,CCCCc1ncc(/C=C(\Cc2ccncc2)C(=O)O)n1Cc1ccccc1Cl,ED50 [3]: 5.9 mg/kg
1200,50,CCCCc1ncc(/C=C(\Cc2ccco2)C(=O)O)n1Cc1ccccc1Cl,–
20100,600,CCCCc1ncc(/C=C(/C(=O)O)c2ccccc2)n1Cc1ccccc1Cl,–
> 100000,14400,CCCCc1ncc(/C=C(/Cc2ccco2)C(=O)O)n1Cc1ccccc1Cl,–
–,130,CCCCc1ncc(/C=C(\Cc2ccc(C)s2)C(=O)O)n1Cc1ccccc1Cl,IC50 [4]: 700 nM; ED50 [3]: 7.6 mg/kg
–,320,CCCCc1ncc(/C=C(\Cc2ccc(N)cc2)C(=O)O)n1Cc1ccccc1Cl,IC50 [4]: 3000 nM
860,–,CCCCc1ncc(/C=C(\CCc2cccs2)C(=O)O)n1Cc1ccccc1Cl,Kb [11]: 140 nM
–,280,CCCCc1ncc(/C=C(\Cc2sccc2C)C(=O)O)n1Cc1ccccc1Cl,IC50 [4]: 730 nM
–,30,CCCCc1ncc(/C=C(\Cc2ccc(OC)s2)C(=O)O)n1Cc1ccccc1Cl,IC50 [4]: 90 nM
810,270,CCCCc1ncc(/C=C(\Cc2cccc(OC)c2)C(=O)O)n1Cc1ccccc1Cl,ED50 [3]: 10 mg/kg
120,470,CCCCc1ncc(/C=C(\Cc2ccc(O)cc2)C(=O)O)n1Cc1ccccc1Cl,–
